NF-kB neuron act: raises NF-kB expression in human neuronal cells; NF-kB reporter expression; active compounds read high; fold change at 12.5 µM; 190,000 compounds, 1.6% hits; in the data active means fold change above about 3.3
STAT3 activator: activators of IL-6 induced STAT3 signaling; U3A cells, IL-6 STAT3-luciferase reporter, luminescence; 100% = signal with IL-6 EC80 alone; activation (% of control), % at 5.6 µM; 190,000 compounds, 0.91% hits;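 active means activation above the screen-wide mean of compound activation plus 3 SD, cut at about 130% in these data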;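 further: 0% = background luminescence of wells with medium and substrate only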
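Assay system – human STAT1-deficient U3A cells with stable STAT3-luciferase reporter · Also added – IL-6 (33 ng/mL) · Schedule – compound 1 h, then IL-6 6 h at 37 °C · Technique – reporter luminescence signal · Evaluation – % activation versus median of IL-6-stimulated wells · Benchmarks – IL-6-only wells as 100% reference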
APP 5'UTR act: activates APP 5'UTR luciferase reporter; activation, % at 2 µM; SH-SY5Y APP 5'UTR luciferase reporter, luminescence; zero percent = DMSO vehicle wells; 190,000 compounds, 1% hits;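 active means activation above a set limit, based on mean plus 3 SD of controls, cut at about 140% in these data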
STAT3 blocker: reduces IL-6 driven STAT3 reporter signal; U3A cells, IL-6 STAT3-luciferase reporter, luminescence; host cell line lacks STAT1; inhibition, % at 5.5 µM; 190,000 compounds, 0.89% hits; AID 862;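 active means inhibition above the mean inhibition across all screened compounds plus 3 SD, cut at about 44% in these data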;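 further: 0% = DMSO only wells and 100% = 100 µM nifuroxazide control wells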
STAT1 blocker: STAT1 signaling inhibition; inhibition, % at 5.5 µM; 200,000 compounds, 0.35% hits; AID 920; NIH 3T3 STAT1-luciferase reporter, IFN-gamma, luminescence;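 active means inhibition above a set limit, the mean inhibition across all tested compounds plus 3 SD, cut at about 34% in these data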;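 further: 0% = IFN-gamma with DMSO and 100% = IFN-gamma with 300 µM nifuroxazide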
STAT1 activator: activators of IFN-gamma induced STAT1 signaling. NIH 3T3 STAT1-luciferase reporter, luminescence; 100% = IFN-gamma alone, no compound. activation (% of control), % at 5.5 µM. 200,000 compounds, 2.6% hits;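 active means activation above the screen-wide mean activation plus 3 SD, cut at about 130% in these data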;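 further: raw ratio to IFN-gamma control signal so 100% means no change and 0% no light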
* hit, by the source's call; x = no result given. Shown are actives, neighbours in structure and some others; about 5.1% of the full set was active somewhere.

SMILES	NF-kB neuron act	STAT3 activator	APP 5'UTR act	STAT3 blocker	STAT1 blocker	STAT1 activator
O=C(N/N=C/c1c[nH]c2ccc(Br)cc12)c1ccc2c(c1)OCO2	0.87	91	19	13	-6	106
Cc1ccc(-n2cc(-c3ccc([N+](=O)[O-])cc3)[nH]c2=S)c(C)c1	1	104	6	-7	-17	115
O=C(CCSc1ccc(Cl)cc1)NC1CCCCC1	1.3	107	17	3	-6	106
CC(/C=C1\SC(=O)N(CCCC(=O)O)C1=O)=C\c1ccccc1	0.28	31	-79	84*	36*	66
Cc1nc2sc(-c3ccccc3)cc2c(=O)n1-n1cccc1	1.1	101	142*	5	-49	145*
CNc1nc(SC)nc(N(C)C#N)n1	1.1	100	13	0	-17	116
Cc1ccccc1-n1c(SC/C(O)=C(\C#N)c2nc3ccccc3[nH]2)nnc1-c1ccncc1	0.56	133*	-9	-35	9	90
Nc1nccc(/C=C/c2c(F)cccc2Cl)n1	1.6	81	27	27	-25	122
CN(C)S(=O)(=O)c1ccc(/C(O)=C2/C(=O)C(=O)N(Cc3cccnc3)C2c2cccs2)cc1 (centres undefined)	x	82	-19	25	-10	107
CN(C)/C=N/NC(=O)c1ccccc1	1.1	95	0	8	-6	103
Cc1ccccc1-c1nnc(SCc2ccccc2)o1	2.9	101	44	2	-35	132*
Cc1cc2nc(-c3ccc(SCC(=O)Nc4ccc5c(c4)OCCO5)nc3)[nH]c2cc1C	1.4	101	180*	10	0	100
Clc1cc(Br)ccc1OCCOCCN1CCOCC1	3.6*	100	11	4	-9	108
O=C1c2ccccc2CN1CCNS(=O)(=O)c1ccc2ccccc2c1	1.7	95	12	9	6	95
O=C(c1ccc(-c2ccc([N+](=O)[O-])cc2)o1)N1CCCCC1	4.8*	110	180*	-15	-32	128
O=C(CNC(=O)c1ccccc1)OCc1nc2ccccc2s1	0.67	136*	55	-40	-43	139*
CCOC(=O)C(C)n1cnc2c(nnn2-c2cccc(Cl)c2)c1=O (centres undefined)	1	94	8	15	-10	109
CCCN1C(=O)/C(=C\C=C2/Sc3ccccc3N2CC)SC1=S	1.3	92	0	11	-1	101
Nc1scc2c(C(=O)N/N=C/c3ccc(Cl)cc3)nn(-c3ccccc3)c(=O)c12	1	93	-3	12	0	100
CN(C)CCCNc1ncc(C(F)(F)F)cc1Cl	0.88	111	-2	-8	-3	99
CCc1[nH]nc2c1C(C(C)C)C(C#N)=C(N)O2 (centres undefined)	0.88	x	x	x	x	x
Cc1cc(C(=O)CSc2nnc3ccccn23)c(C)n1-c1ccccc1	0.41	18	-20	96*	67*	41
CN(C)S(=O)(=O)c1ccc(C(=O)OCC(=O)NCc2ccco2)cc1	0.98	104	6	3	-1	99
CC(C)Cc1ccc(C(C)C(=O)OCC(=O)c2c[nH]c3ccccc23)cc1 (centres undefined)	0.85	113	-7	-14	9	93
Cc1nc(NC2=NCN(CCCN3CCOCC3)CN2)nc2c(C)cccc12	1.2	183*	-16	-86	-10	109
SMILES	NF-kB neuron act	STAT3 activator	APP 5'UTR act	STAT3 blocker	STAT1 blocker	STAT1 activator
Cc1nc(Nc2ccc(C(=O)O)cc2)sc1-c1ccccc1	x	41	160*	72*	-33	131*
CCCn1c(C)cc(C(=O)COc2ccc(C)nc2[N+](=O)[O-])c1C	0.65	86	5	12	-1	101
C/C(CC(=O)NC(C)(C)C)=N\NC(=O)c1ccccc1N	1.3	97	35	5	-32	129*
Cc1ccc(S(=O)(=O)n2nc(-c3ccc(Cl)cc3)nc2NCc2ccco2)cc1	1.6	100	12	0	-9	108
COc1ccc(OC)c(S(=O)(=O)n2nnc3cc(Cl)ccc32)c1	1.1	98	7	5	5	95
CC(C)c1onc(C(=O)Nc2cccc(O)c2)c1[N+](=O)[O-]	1.7	100	21	2	-4	102
O=C(/C=C/c1cccs1)c1ccc(N2CCOCC2)cc1	3.2	85	236*	21	-21	120
Cc1cc(C)c(C)c(S(=O)(=O)N2CCN(C(=O)c3cc(=O)[nH]c4ccccc34)CC2)c1C	0.37	101	-12	3	-5	104
